In assay [1] the test system is HeLa. Briefly: Cell cycle arrest in human HeLa cells assessed as accumulation at G2/M phase at 1 uM after 24 hrs. It counts as functional. Summed up: (§1)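 HeLa cells grown in DMEM with 10% FBS at 37 °C, 5% CO2, in 60 mm dishes, exposed to drug for 24 h. Drugs were diluted in medium from 50 mM DMSO stocks. Cells were fixed in 90% methanol at −20 °C and stained with propidium iodide. Flow cytometry gave the percentage of cells with 4N DNA content (G2/M).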

Assay [2] has as its system HeLa. Briefly: Induction of mitotic arrest in human HeLa cells assessed as monoastral spindle formation after 24 hrs. It counts as functional, cell-based.
For assay [3], the system named is HeLa. The experiment in a line: Cell cycle arrest in human HeLa cells assessed as accumulation at G2/M phase at 5 uM after 24 hrs. The format is functional. Summed up:
as §1

The subject of assay [4] is HeLa. The experiment in a line: Induction of mitotic arrest in human HeLa cells at 1 uM assessed as MPM2 antibody positive cells after 24 hrs. The format is functional. The method in brief: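 HeLa cells (DMEM, 10% FBS, 37 °C, 5% CO2) were drug-treated for 24 h, then fixed in 90% methanol at −20 °C. They were labelled with MPM-2 mitotic phospho-epitope antibody plus FITC anti-mouse IgG, and with propidium iodide. Two-dimensional flow cytometry gave the percentage of 4N-arrested cells that were MPM2-positive.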

The test system of assay [5] is HeLa. The experiment in a line: Induction of mitotic arrest in human HeLa cells after 24 hrs. The format is functional, cell-based. The method in brief: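 A concentration series was given to HeLa cells for 24 h (DMEM, 10% FBS, 37 °C, 5% CO2). Cells were fixed in methanol at −20 °C, then stained with MPM-2 antibody/FITC secondary and propidium iodide. Two-dimensional flow cytometry followed.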

The next assay is described as follows: cells. The note with it: Homo sapiens, NCI60.

Where a SMILES comes first, the peptide text is derived from it. The star is where a group is joined. Trt = c1ccc(C(c2ccccc2)(c2ccccc2)*)cc1 Bounds are passed on as bounds.

Usually EC50 stands for the concentration at which the effect is half-maximal. For the compound `COC(=O)[C@@H](N)CSC(c1ccccc1)(c1ccccc1)c1ccccc1`, the Activity in the assay with HeLa [1] stood at 20.2%; in the assay on HeLa [3], 72.4%. In addition, the EC50 with HeLa [2] was found to be 1.08 µM. Taken in the same sequence, the figures for `CCCCC(SC[C@H](N)C(=O)O)(c1ccccc1)c1ccccc1` were 19.1%, 71.1% and 1.4 µM.

Regarding `CC(C)C(SC[C@H](N)C(=O)O)(c1ccccc1)c1ccccc1`, the results for the Activity in the assay on HeLa [1] and in the assay with HeLa [3] were 22.6% and 59.1%, respectively. The EC50 in the assay with HeLa [2] was determined as 1.08 µM. As to `N[C@@H](CSC(c1ccccc1)(c1ccc(CO)cc1)c1ccc(CO)cc1)C(=O)O`, the EC50 in the assay with HeLa [2] is over 5 µM. Take `N[C@@H](CSC(c1ccccc1)(c1ccccc1)c1ccc2c(c1)OCO2)C(=O)O`: the Activity was 24.3% with HeLa [1] and 68% with HeLa [3]. In the assay with HeLa [2], the concentration giving a half-maximal response (EC50) amounted to 1.37 µM.

Take `N[C@@H](CSC(c1ccccc1)(c1ccccc1)c1ccc2ccccc2c1)C(=O)O`: the Activity in the assay on HeLa [1] is 68.1%; in the assay on HeLa [4], 79.9%. For the same compound, the EC50 in the assay with HeLa [2] came out at 0.33 µM; in the assay with HeLa [5], 600 nM. Regarding `N[C@@H](CSC1(c2ccccc2)c2ccccc2-c2ccccc21)C(=O)O`, the EC50 in the assay on HeLa [2] is over 5 µM. For `NCCCSC(c1ccccc1)(c1ccccc1)c1ccccc1`, the EC50 in the assay on HeLa [2] was over 5 µM.

With `N[C@@H](CSC1(c2ccc(F)cc2)c2ccccc2-c2ccccc21)C(=O)O`, the EC50 in the assay with HeLa [2] was over 5 µM. Take `N[C@@H](CSC(c1ccccc1)(c1ccccc1)C1CCCCC1)C(=O)O`: the Activity in the assay with HeLa [1] amounted to 19.9%; with HeLa [3], 55.2%. Moreover, in the assay with HeLa [2], the EC50 amounted to 1.85 µM. For `N[C@@H](CSC(c1ccccc1)(c1ccccc1)c1ccc(O)cc1)C(=O)O`, the EC50 in the assay with HeLa [2] is over 5 µM. In the case of `NCCCCSC(c1ccccc1)(c1ccccc1)c1ccccc1`, the EC50 in the assay with HeLa [2] is over 5 µM.

Turning to `N[C@@H](CSC(c1ccccc1)(c1ccccc1)c1ccccc1)C(=O)NCC(=O)O`, the EC50 with HeLa [2] was over 5 µM. Turning to `N[C@@H](CSC1(c2ccc(Cl)cc2)c2ccccc2-c2ccccc21)C(=O)O`, the EC50 in the assay with HeLa [2] was over 5 µM. As to `CC(=O)N[C@@H](CSC1(c2ccccc2)c2ccccc2-c2ccccc21)C(=O)O`, the half-maximal effective concentration (EC50) in the assay with HeLa [2] was over 5 µM. Still for that read-out and setting: to `COc1ccc(C(SC[C@H](N)C(=O)O)(c2ccccc2)c2ccc(OC)cc2)cc1` belongs over 5 µM; to `N[C@@H](CSC(c1ccccc1)(c1ccc(-c2ccccc2)cc1)c1ccc(-c2ccccc2)cc1)C(=O)O`, over 5 µM. Turning to `N[C@@H](CSC(c1ccccc1)(c1ccccc1)c1cccc2ccccc12)C(=O)O`, in the assay with HeLa [2], the EC50 was over 5 µM. With `COc1ccc(C(SC[C@H](N)C(=O)O)(c2ccccc2)c2ccccc2)cc1`, the Activity with HeLa [1] was 69%; in the assay with HeLa [4], 81.6%. Further, the EC50 in the assay with HeLa [2] amounted to 0.2 µM; in the assay with HeLa [5], 300 nM.

Regarding `CCC(SC[C@H](N)C(=O)O)(c1ccccc1)c1ccccc1`, the EC50 in the assay on HeLa [2] was over 5 µM. As to `CC(SC[C@H](N)C(=O)O)(c1ccccc1)c1ccccc1`, the EC50 in the assay on HeLa [2] is over 5 µM. `NCCSC(c1ccccc1)(c1ccccc1)c1ccccc1`: the results for the Activity with HeLa [1] and with HeLa [3] were 21.1% and 65.8%, respectively. Also, the EC50 in the assay with HeLa [2] is 1.08 µM. Consider `CC(C)(SC(c1ccccc1)(c1ccccc1)c1ccccc1)C(N)C(=O)O` (centres undefined), for which the EC50 in the assay on HeLa [2] is over 5 µM.

In the case of `N[C@@H](CSC(c1ccccc1)(c1ccccc1)c1ccc(Cl)cc1)C(=O)O`, the Activity with HeLa [1] is reported as 48.5%; with HeLa [3], 74.7%. Moreover, the EC50 with HeLa [2] turned out to be 0.51 µM; in the assay with HeLa [5], 660 nM.

Regarding `Cc1ccc(C(SC[C@H](N)C(=O)O)(c2ccccc2)c2ccc(C)cc2)cc1`, the Activity with HeLa [1] was found to be 50.8%; in the assay with HeLa [3] it was 70.9%. The EC50 in the assay with HeLa [2] was determined as 0.53 µM; in the assay with HeLa [5], 1000 nM. `O=C(O)C(CSC(c1ccccc1)(c1ccccc1)c1ccccc1)/N=C/c1cccs1` (centres undefined): the EC50 with HeLa [2] is over 5 µM. Consider `CC(NC(=O)[C@@H](N)CSC(c1ccccc1)(c1ccccc1)c1ccccc1)C(=O)O` (some centres undefined), for which the EC50 in the assay with HeLa [2] is over 5 µM.

Regarding `Cc1ccc(C(SC[C@H](N)C(=O)O)(c2ccc(C)cc2)c2ccc(C)cc2)cc1`, the EC50 in the assay with HeLa [2] was found to be 3.1 µM. Moreover, the Activity in the assay on HeLa [3] is listed as 34.1%. Regarding `Cc1ccc(C2(SC[C@H](N)C(=O)O)c3ccccc3-c3ccccc32)cc1`, the EC50 in the assay with HeLa [2] is over 5 µM. Take `N[C@@H](CSC(c1ccccc1)(c1ccccc1)c1ccc(CO)cc1)C(=O)O`: the EC50 in the assay on HeLa [2] was over 5 µM.

As for `N[C@@H](CSC(c1ccccc1)(c1ccccc1)c1ccc(Br)cc1)C(=O)O`, the Activity is reported as 68.7% in the assay on HeLa [1] and 77.4% in the assay with HeLa [4]. Besides, the EC50 in the assay on HeLa [2] is 0.31 µM; with HeLa [5] it was 450 nM.

Take `N[C@@H](CSC(c1ccccc1)(c1ccccc1)c1ccc(F)cc1)C(=O)O`: the Activity in the assay with HeLa [1] stood at 24%; in the assay with HeLa [3] it was 68.8%. In addition, the EC50 in the assay with HeLa [2] was determined as 1.55 µM. As to `N[C@@H](COC(c1ccccc1)(c1ccccc1)c1ccccc1)C(=O)O`, the EC50 with HeLa [2] is over 5 µM. For `N[C@@H](CSC1(c2cccc3ccccc23)c2ccccc2-c2ccccc21)C(=O)O`, in the assay with HeLa [2], the EC50 is over 5 µM. On to `Cc1ccc(C(SC[C@H](N)C(=O)O)(c2ccccc2)c2ccccc2)cc1`, for which the Activity was 71% with HeLa [1] and 84.1% in the assay on HeLa [4]. The EC50 with HeLa [2] was found to be 0.21 µM; with HeLa [5] it was 330 nM. As for `N[C@@H](CSC(c1ccccc1)c1ccccc1)C(=O)O`, in the assay with HeLa [2], the EC50 was over 5 µM. For the compound `N[C@@H](CSC(c1ccccc1)(c1ccccc1)c1ccccc1)C(=O)OC(c1ccccc1)c1ccccc1`, the EC50 in the assay on HeLa [2] is over 5 µM. In the case of `N[C@@H](CSC(c1ccccc1)(c1ccccc1)c1ccccc1)C(=O)N[C@@H](CSC(c1ccccc1)(c1ccccc1)c1ccccc1)C(=O)O` (H-Cys(Trt)-Cys(Trt)-OH), in the assay on HeLa [2], the concentration giving a half-maximal response (EC50) was over 5 µM. For `COC(=O)[C@H](CC(C)C)NC(=O)[C@@H](N)CSC(c1ccccc1)(c1ccccc1)c1ccccc1` (H-Cys(Trt)-Leu-OMe), the EC50 in the assay with HeLa [2] stood at 5 µM.

Turning to `COC(=O)[C@@H](NC(=O)[C@@H](N)CSC(c1ccccc1)(c1ccccc1)c1ccccc1)C(C)C` (H-Cys(Trt)-Val-OMe), the EC50 in the assay with HeLa [2] came out at 3.5 µM. Also, the Activity in the assay with HeLa [3] came to 21.8%. The term GI50 denotes the concentration that inhibits growth by half. The low end stands for greater sensitivity of the cells, the high end for lower sensitivity of the cells. In turn, `N[C@@H](CSC(c1ccccc1)(c1ccccc1)c1ccccc1)C(=O)O` [S-TRITYL-L-CYSTEINE] showed a concentration for 50% growth inhibition (GI50) in “cells” of 1310 nM. Also, the Activity in the assay with HeLa [1] came to 23.1%; in the assay with HeLa [3], 75.8%. For the same compound, the EC50 is 0.7 µM in the assay with HeLa [2] and 1700 nM in the assay with HeLa [5].

Values taken from ChEMBL document CHEMBL1143136 (J Med Chem, 2008).
